Laboratory results: ChEMBL document CHEMBL3994569, “Synthesis, anti-varicella-zoster virus and anti-cytomegalovirus activity of quinazoline-2,4-diones containing isoxazolidine and phosphonate substructures” (Eur J Med Chem, 2017)

Legend:
[1] = Cytotoxicity against HEL cells infected with Cytomegalovirus assessed as alteration in cell morphology by microscopic method; assay type: cell-based; conditions: human, HEL cells infected with Cytomegalovirus
Outline: (§1)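 In the HEL cultures used for the antiviral assays, cell morphology was examined microscopically across varying compound concentrations. MCC is the minimum concentration causing a microscopically detectable alteration of cell morphology.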

Human alphaherpesvirus 3 [2] = test: Antiviral activity against thymidine kinase expressing Varicella-Zoster virus OKA infected in HEL cells assessed as reduction in virus plaque formation; assay type: functional, cell-based, strain Oka vaccine; conditions: Human alphaherpesvirus 3, strain Oka vaccine, HEL
Outline: (§2)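 Confluent HEL fibroblast cultures were infected with VZV at an input of 100 PFU and incubated with varying compound concentrations. Plaques were counted once plaque formation was complete in untreated infected controls.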

Human alphaherpesvirus 3 [3] = test: Antiviral activity against thymidine kinase deficient Varicella-Zoster virus 07-1 infected in HEL cells assessed as reduction in virus plaque formation; assay type: functional, cell-based; conditions: Human alphaherpesvirus 3, 07-1, HEL; outline: as §2
[4] = Cytotoxicity against HEL cells infected with Varicella-Zoster virus assessed as alteration in cell morphology by microscopic method; assay type: cell-based; conditions: human, HEL cells infected with Varicella-Zoster virus; outline: as §1
Cytomegalovirus [5] = test: Antiviral activity against Cytomegalovirus AD169 infected in HEL cells assessed as reduction in virus plaque formation; assay type: functional, cell-based; conditions: Human betaherpesvirus 5, AD169, HEL
Outline: (§3)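 Confluent HEL fibroblast cultures infected with 100 PFU of HCMV and kept with varying compound concentrations. Plaques scored once plaque formation was complete in untreated infected controls.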

Cytomegalovirus [6] = test: Antiviral activity against Cytomegalovirus Davis infected in HEL cells assessed as reduction in virus plaque formation; assay type: functional, cell-based; conditions: Human betaherpesvirus 5, Davis, HEL; outline: as §3
L1210 = test: Anti-proliferative activity against mouse L1210 cells measured after 48 hrs by coulter counter method; assay type: ADME, cell-based; conditions: Mus musculus, L1210, 48 h
Outline: (§4)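 Cells at 300,000–500,000 cells/mL, combined 1:1 by volume with compound dilutions, incubated at 37 °C: L1210 for two days, CEM for three days, HeLa for four days. Cells counted by Coulter counter.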

HeLa = test: Anti-proliferative activity against human HeLa cells measured after 4 days by coulter counter method; assay type: ADME, cell-based; conditions: Homo sapiens, HeLa, 96 h; outline: as §4
HMEC-1 = test: Anti-proliferative activity against HMEC1 cells by coulter counter method; assay type: ADME, cell-based, Homo sapiens; conditions: Homo sapiens, HMEC-1
Outline: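 HMEC-1 cells at 300,000–500,000 cells/mL, mixed 1:1 by volume with serial dilutions of test compound, incubated at 37 °C. Cell number counted by Coulter counter.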

CCRF-CEM = test: Anti-proliferative activity against human CEM cells measured after 72 hrs by coulter counter method; assay type: ADME, cell-based; conditions: Homo sapiens, CCRF-CEM, 72 h; outline: as §4
HEL = test: Cytotoxicity against HEL cells infected with Varicella-Zoster virus assessed as growth inhibition; assay type: cell-based; conditions: human, hel

CCOP(=O)(OCC)C1CC(Cn2c(=O)n(C(=O)c3ccccc3F)c(=O)c3ccccc32)ON1C (mixture of isomers)
MCC [1]: 100 µM
EC50 (Human alphaherpesvirus 3 [2]): 29 µM
EC50 (Human alphaherpesvirus 3 [3]): 25.6 µM
MCC [4]: > 100 µM
EC50 (Cytomegalovirus [5]): > 100 µM
EC50 (Cytomegalovirus [6]): 63.1 µM
IC50 (L1210): > 250 µM
IC50 (HeLa): > 250 µM
IC50 (HMEC-1): > 250 µM

CCOP(=O)(OCC)[C@H]1C[C@@H](Cn2c(=O)n(Cc3ccccc3F)c(=O)c3ccccc32)ON1C (relative stereo)
MCC [1]: 100 µM
EC50 (Human alphaherpesvirus 3 [2]): 58.5 µM
EC50 (Human alphaherpesvirus 3 [3]): > 100 µM
MCC [4]: > 100 µM
EC50 (Cytomegalovirus [5]): > 100 µM
EC50 (Cytomegalovirus [6]): 100 µM
IC50 (L1210): 203 µM
IC50 (CCRF-CEM): 181 µM
IC50 (HeLa): 128 µM
IC50 (HMEC-1): ≥ 250 µM

CCOP(=O)(OCC)[C@@H]1C[C@@H](Cn2c(=O)n(C(=O)c3ccc(F)cc3)c(=O)c3ccccc32)ON1Cc1ccccc1 (relative stereo)
MCC [1]: 20 µM
EC50 (Human alphaherpesvirus 3 [2]): 7.5 µM
EC50 (Human alphaherpesvirus 3 [3]): 8.3 µM
MCC [4]: 100 µM
CC50 (HEL): 12.7 µM
EC50 (Cytomegalovirus [5]): > 20 µM
EC50 (Cytomegalovirus [6]): > 20 µM
IC50 (L1210): 123 µM
IC50 (CCRF-CEM): 170 µM
IC50 (HMEC-1): ≥ 250 µM

CCOP(=O)(OCC)[C@@H]1C[C@@H](Cn2c(=O)n(Cc3ccccc3F)c(=O)c3ccccc32)ON1Cc1ccccc1 (relative stereo)
MCC [1]: 20 µM
EC50 (Human alphaherpesvirus 3 [2]): 4 µM
EC50 (Human alphaherpesvirus 3 [3]): > 20 µM
MCC [4]: 20 µM
EC50 (Cytomegalovirus [5]): > 20 µM
EC50 (Cytomegalovirus [6]): > 4 µM
IC50 (L1210): 68 µM
IC50 (CCRF-CEM): 98 µM
IC50 (HeLa): 79 µM
IC50 (HMEC-1): 145 µM

CCOP(=O)(OCC)C1CC(Cn2c(=O)n(C(=O)c3ccc(F)cc3)c(=O)c3ccccc32)ON1Cc1ccccc1 (mixture of isomers)
MCC [1]: 20 µM
EC50 (Human alphaherpesvirus 3 [2]): 7.4 µM
EC50 (Human alphaherpesvirus 3 [3]): 7.6 µM
MCC [4]: 100 µM
CC50 (HEL): 12.3 µM
EC50 (Cytomegalovirus [5]): > 20 µM
EC50 (Cytomegalovirus [6]): > 20 µM
IC50 (L1210): 105 µM
IC50 (CCRF-CEM): 132 µM
IC50 (HeLa): > 250 µM

CCOP(=O)(OCC)[C@@H]1C[C@@H](Cn2c(=O)n(Cc3ccccc3)c(=O)c3ccccc32)ON1C (relative stereo)
MCC [1]: 100 µM
EC50 (Human alphaherpesvirus 3 [2]): > 20 µM
EC50 (Human alphaherpesvirus 3 [3]): > 20 µM
MCC [4]: 100 µM
EC50 (Cytomegalovirus [5]): > 100 µM
EC50 (Cytomegalovirus [6]): > 100 µM
IC50 (L1210): 141 µM
IC50 (CCRF-CEM): 124 µM
IC50 (HeLa): 119 µM
IC50 (HMEC-1): 235 µM

CCOP(=O)(OCC)C1CC(Cn2c(=O)n(C(=O)c3cccc(F)c3)c(=O)c3ccccc32)ON1Cc1ccccc1 (mixture of isomers)
MCC [1]: 100 µM
EC50 (Human alphaherpesvirus 3 [2]): 6 µM
EC50 (Human alphaherpesvirus 3 [3]): 8.5 µM
MCC [4]: 100 µM
CC50 (HEL): 19.3 µM
EC50 (Cytomegalovirus [5]): > 20 µM
EC50 (Cytomegalovirus [6]): > 20 µM
IC50 (L1210): 185 µM
IC50 (CCRF-CEM): 166 µM
IC50 (HMEC-1): > 250 µM

CCOP(=O)(OCC)[C@@H]1C[C@@H](Cn2c(=O)n(C(=O)c3ccccc3F)c(=O)c3ccccc32)ON1C (relative stereo)
MCC [1]: 100 µM
EC50 (Human alphaherpesvirus 3 [2]): 36.6 µM
EC50 (Human alphaherpesvirus 3 [3]): 34.2 µM
MCC [4]: > 100 µM
EC50 (Cytomegalovirus [5]): > 20 µM
EC50 (Cytomegalovirus [6]): 66.9 µM
IC50 (CCRF-CEM): > 250 µM

CCOP(=O)(OCC)[C@@H]1C[C@@H](Cn2c(=O)n(Cc3cccc(F)c3)c(=O)c3ccccc32)ON1C (relative stereo)
MCC [1]: > 100 µM
EC50 (Human alphaherpesvirus 3 [2]): 55.7 µM
EC50 (Human alphaherpesvirus 3 [3]): > 100 µM
MCC [4]: > 100 µM
EC50 (Cytomegalovirus [5]): 76.5 µM
EC50 (Cytomegalovirus [6]): 63.1 µM
IC50 (L1210): 132 µM
IC50 (CCRF-CEM): 100 µM
IC50 (HeLa): 88 µM
IC50 (HMEC-1): 152 µM

CCOP(=O)(OCC)[C@H]1C[C@@H](Cn2c(=O)n(C(=O)c3ccccc3)c(=O)c3ccccc32)ON1Cc1ccccc1 (relative stereo)
MCC [1]: 100 µM
EC50 (Human alphaherpesvirus 3 [2]): 8.5 µM
EC50 (Human alphaherpesvirus 3 [3]): 10.8 µM
MCC [4]: 100 µM
CC50 (HEL): 16.3 µM
EC50 (Cytomegalovirus [5]): > 20 µM
EC50 (Cytomegalovirus [6]): > 20 µM
IC50 (L1210): 155 µM
IC50 (HMEC-1): > 250 µM

CCOP(=O)(OCC)[C@@H]1C[C@@H](Cn2c(=O)n(Cc3ccc(F)cc3)c(=O)c3ccccc32)ON1C (relative stereo)
MCC [1]: 100 µM
EC50 (Human alphaherpesvirus 3 [2]): 66.9 µM
EC50 (Human alphaherpesvirus 3 [3]): > 20 µM
MCC [4]: 10 µM
EC50 (Cytomegalovirus [5]): > 100 µM
EC50 (Cytomegalovirus [6]): 100 µM
IC50 (L1210): 126 µM
IC50 (CCRF-CEM): 93 µM
IC50 (HeLa): 82 µM
IC50 (HMEC-1): 158 µM

O=c1[nH]cc(F)c(=O)[nH]1 [FLUOROURACIL]
IC50 (L1210): 0.33 µM

CCOP(=O)(OCC)C1CC(Cn2c(=O)n(Cc3ccc(F)cc3)c(=O)c3ccccc32)ON1C (mixture of isomers)
MCC [1]: 100 µM
EC50 (Human alphaherpesvirus 3 [2]): 35.5 µM
EC50 (Human alphaherpesvirus 3 [3]): 25.2 µM
MCC [4]: 100 µM
EC50 (Cytomegalovirus [5]): > 20 µM
EC50 (Cytomegalovirus [6]): > 20 µM
IC50 (L1210): ≥ 250 µM
IC50 (CCRF-CEM): 173 µM
IC50 (HeLa): 158 µM
IC50 (HMEC-1): ≥ 250 µM

CCOP(=O)(OCC)C1CC(Cn2c(=O)n(C(=O)c3cccc(F)c3)c(=O)c3ccccc32)ON1C (mixture of isomers)
MCC [1]: 100 µM
EC50 (Human alphaherpesvirus 3 [2]): 7.8 µM
EC50 (Human alphaherpesvirus 3 [3]): 21.4 µM
MCC [4]: > 100 µM
CC50 (HEL): 30 µM
EC50 (Cytomegalovirus [5]): > 100 µM
EC50 (Cytomegalovirus [6]): > 100 µM
IC50 (L1210): > 250 µM
IC50 (HeLa): > 250 µM

CCOP(=O)(OCC)C1CC(Cn2c(=O)n(Cc3ccccc3)c(=O)c3ccccc32)ON1C (mixture of isomers)
MCC [1]: 100 µM
EC50 (Human alphaherpesvirus 3 [2]): > 100 µM
EC50 (Human alphaherpesvirus 3 [3]): > 100 µM
MCC [4]: > 100 µM
EC50 (Cytomegalovirus [5]): > 100 µM
EC50 (Cytomegalovirus [6]): > 100 µM
IC50 (L1210): 146 µM
IC50 (CCRF-CEM): 104 µM
IC50 (HeLa): 95 µM
IC50 (HMEC-1): 222 µM

CCOP(=O)(OCC)[C@H]1C[C@@H](Cn2c(=O)n(C(=O)c3ccc(F)cc3)c(=O)c3ccccc32)ON1C (relative stereo)
MCC [1]: 100 µM
EC50 (Human alphaherpesvirus 3 [2]): 26.2 µM
EC50 (Human alphaherpesvirus 3 [3]): 24.5 µM
MCC [4]: > 100 µM
EC50 (Cytomegalovirus [5]): > 20 µM
EC50 (Cytomegalovirus [6]): > 20 µM
IC50 (CCRF-CEM): > 250 µM
IC50 (HeLa): > 250 µM
IC50 (HMEC-1): > 250 µM

CCOP(=O)(OCC)[C@@H]1C[C@@H](Cn2c(=O)n(C(=O)c3cccc(F)c3)c(=O)c3ccccc32)ON1C (relative stereo)
MCC [1]: 100 µM
EC50 (Human alphaherpesvirus 3 [2]): 16.7 µM
EC50 (Human alphaherpesvirus 3 [3]): 15 µM
MCC [4]: > 100 µM
CC50 (HEL): 16.5 µM
EC50 (Cytomegalovirus [5]): > 20 µM
EC50 (Cytomegalovirus [6]): > 20 µM
IC50 (L1210): 228 µM
IC50 (CCRF-CEM): > 250 µM
IC50 (HMEC-1): > 250 µM

CCOP(=O)(OCC)[C@@H]1C[C@@H](Cn2c(=O)n(Cc3ccccc3F)c(=O)c3ccccc32)ON1C (relative stereo)
MCC [1]: 20 µM
EC50 (Human alphaherpesvirus 3 [2]): > 20 µM
EC50 (Human alphaherpesvirus 3 [3]): > 20 µM
MCC [4]: 100 µM
EC50 (Cytomegalovirus [5]): > 100 µM
EC50 (Cytomegalovirus [6]): 100 µM
IC50 (L1210): 196 µM
IC50 (CCRF-CEM): 99 µM
IC50 (HeLa): 74 µM
IC50 (HMEC-1): 189 µM
